Measurements reported in ChEMBL document CHEMBL1145801, “Inhibition of Cdc25 phosphatases by indolyldihydroxyquinones” (J Med Chem, 2003).

What was measured:
[1] = biological target: T1, M-phase inducer phosphatase 2 (Homo sapiens, UniProt P30305); experiment: Eight point inhibitory concentration against Cell division cycle 25B was determined
T1 sequence (P30305 whole entry): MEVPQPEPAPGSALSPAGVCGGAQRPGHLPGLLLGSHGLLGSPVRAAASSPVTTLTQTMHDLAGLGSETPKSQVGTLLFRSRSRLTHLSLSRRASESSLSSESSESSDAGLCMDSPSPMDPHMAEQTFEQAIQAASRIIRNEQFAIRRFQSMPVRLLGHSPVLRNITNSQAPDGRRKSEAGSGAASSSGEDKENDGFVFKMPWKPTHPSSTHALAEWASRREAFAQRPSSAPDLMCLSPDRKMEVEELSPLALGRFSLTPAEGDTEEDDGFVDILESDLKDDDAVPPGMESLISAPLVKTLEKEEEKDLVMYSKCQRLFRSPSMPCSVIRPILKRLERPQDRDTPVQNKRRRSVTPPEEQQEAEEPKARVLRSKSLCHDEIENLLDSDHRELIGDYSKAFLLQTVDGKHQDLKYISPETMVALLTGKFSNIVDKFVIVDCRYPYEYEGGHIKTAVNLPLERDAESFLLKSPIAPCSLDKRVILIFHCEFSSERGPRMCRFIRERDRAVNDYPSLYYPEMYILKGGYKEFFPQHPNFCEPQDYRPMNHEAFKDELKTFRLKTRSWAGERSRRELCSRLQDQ
In short: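 Cdc25B activity read by UV-vis at 477 nm as product formed from 3-O-methylfluorescein phosphate (mFP) at 50 μM (~5 × Km), time-dependent, initial-velocity conditions (2–5% turnover); eight inhibitor concentrations, IC50 fitted to eq 1. Each reaction compared with a simultaneous no-inhibitor control; selected compounds run in duplicate.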

[2] = biological target: T2, M-phase inducer phosphatase 1 (Homo sapiens, UniProt P30304); experiment: Eight point inhibitory concentration against Cell division cycle 25A was determined
T2 sequence (P30304 whole entry): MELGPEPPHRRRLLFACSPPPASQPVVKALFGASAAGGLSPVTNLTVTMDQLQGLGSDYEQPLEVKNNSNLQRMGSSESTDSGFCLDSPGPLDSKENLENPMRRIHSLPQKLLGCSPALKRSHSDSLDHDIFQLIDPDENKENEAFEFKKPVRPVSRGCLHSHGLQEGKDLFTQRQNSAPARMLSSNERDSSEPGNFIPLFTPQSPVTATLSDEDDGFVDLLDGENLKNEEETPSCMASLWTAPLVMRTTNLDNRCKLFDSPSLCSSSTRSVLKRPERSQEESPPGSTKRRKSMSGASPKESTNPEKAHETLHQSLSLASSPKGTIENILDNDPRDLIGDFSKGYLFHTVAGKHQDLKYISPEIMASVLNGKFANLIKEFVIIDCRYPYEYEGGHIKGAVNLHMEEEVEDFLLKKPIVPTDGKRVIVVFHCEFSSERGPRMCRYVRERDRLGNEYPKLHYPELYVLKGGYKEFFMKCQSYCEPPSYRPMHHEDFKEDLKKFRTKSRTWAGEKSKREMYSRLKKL
In short: (§1)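 Phosphatase activity measured with 3-O-methylfluorescein phosphate at 50 μM (~5 × Km), product formation followed at 477 nm by UV-vis under initial velocity conditions (2–5% turnover) in time-dependent assays. Eight inhibitor concentrations were used, and IC50 was obtained by fitting to a dose–response equation.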

[3] = biological target: T3, M-phase inducer phosphatase 3 (Homo sapiens, UniProt P30307); experiment: Eight point inhibitory concentration against Cell division cycle 25 degree C was determined; in short: as §1
T3 sequence (P30307 whole entry): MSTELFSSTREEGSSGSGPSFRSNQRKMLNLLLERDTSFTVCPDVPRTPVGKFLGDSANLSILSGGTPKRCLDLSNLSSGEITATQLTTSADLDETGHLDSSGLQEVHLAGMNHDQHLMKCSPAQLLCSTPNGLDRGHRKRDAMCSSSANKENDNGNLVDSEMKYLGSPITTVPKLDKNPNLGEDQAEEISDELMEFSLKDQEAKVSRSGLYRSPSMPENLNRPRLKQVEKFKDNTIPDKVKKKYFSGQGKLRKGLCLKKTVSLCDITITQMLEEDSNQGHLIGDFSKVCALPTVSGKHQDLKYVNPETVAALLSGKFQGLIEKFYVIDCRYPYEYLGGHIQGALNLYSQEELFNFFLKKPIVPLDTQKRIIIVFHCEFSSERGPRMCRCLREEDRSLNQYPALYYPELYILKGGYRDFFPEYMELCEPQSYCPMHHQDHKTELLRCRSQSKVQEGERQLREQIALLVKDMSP

[4] = biological target: T4, M-phase inducer phosphatase 3 (Homo sapiens) (UniProt P30307); experiment: Percent inhibition of cell division cycle 25 degree C at 50 uM
T4 sequence (whole entry): T3 sequence (P30307 whole entry)
In short: (§2)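 Single-point screen at 50 μM inhibitor against Cdc25A, Cdc25B or Cdc25C with 50 μM 3-O-methylfluorescein phosphate, product followed at 477 nm in time-dependent assays. Activity was compared with a simultaneous no-inhibitor control, and selected compounds were run in duplicate (average error ±7%).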

[5] = biological target: T5, M-phase inducer phosphatase 1 (Homo sapiens) (UniProt P30304); experiment: Percent inhibition of cell division cycle 25A at 50 uM; in short: as §2
T5 sequence (whole entry): T2 sequence (P30304 whole entry)

[6] = biological target: T6, M-phase inducer phosphatase 2 (Homo sapiens) (UniProt P30305); experiment: Percent inhibition of cell division cycle 25B at 50 uM; in short: as §2
T6 sequence (whole entry): T1 sequence (P30305 whole entry)

[7] = biological target: T7, M-phase inducer phosphatase 2 (Homo sapiens, UniProt P30305); experiment: Inhibitory constant of compound against Cell division cycle 25B was determined
[8] = biological target: T7, M-phase inducer phosphatase 2; experiment: Inhibitory concentration of compound against truncated mutant of Cdc25B phosphatase was determined
In short: (§3)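 Cdc25B catalytic domain constructs (wild-type, site-directed point mutants, truncated); activity with 3-O-methylfluorescein phosphate at 50 μM (~5 × Km), product read at 477 nm by UV-vis under initial velocity (2–5% turnover); eight inhibitor concentrations, IC50 fitted; values are mean of two determinations.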

[9] = biological target: M-phase inducer phosphatase 2 (Homo sapiens, UniProt P30305, F489A); experiment: Inhibitory concentration of compound against mutant F475A of Cdc25B phosphatase was determined; in short: as §3
[10] = biological target: T1, M-phase inducer phosphatase 2; experiment: Inhibitory constant of compound against Cdc25B phosphatase was determined using mFP as a substrate
[11] = biological target: T7, M-phase inducer phosphatase 2; experiment: Inhibitory concentration of compound against mutant WT of Cdc25B phosphatase was determined; in short: as §3
[12] = biological target: M-phase inducer phosphatase 2 (Homo sapiens, UniProt P30305, E488Q); experiment: Inhibitory concentration of compound against mutant E474Q of Cdc25B phosphatase was determined; in short: as §3
[13] = biological target: T1, M-phase inducer phosphatase 2; experiment: Inhibitory concentration of compound against Cdc25B phosphatase was determined using CDK2-p-TpY/Cyclin A as a substrate
In short: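 Cdc25B IC50 with Cdk2-pTpY/CycA protein substrate at 300 nM; eight inhibitor concentrations; time-dependent assays; 1 mg/mL BSA carrier added only after TCA quench, not during reaction.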

[14] = biological target: M-phase inducer phosphatase 2 (Homo sapiens, UniProt P30305, R496L); experiment: Inhibitory concentration of compound against mutant R482L of Cdc25B phosphatase was determined; in short: as §3
[15] = biological target: T1, M-phase inducer phosphatase 2; experiment: Inhibitory concentration of compound against Cell division cycle 25B was determined using CDK2-p-TpY/Cyclin A as a substrate
In short: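 Cdc25B dephosphorylation of 300 nM Cdk2-pTpY/CycA protein substrate was run in time-dependent assays at eight inhibitor concentrations to give IC50. Reactions were quenched with TCA, and bovine serum albumin carrier (1 mg/mL) was added only after the quench so that it was absent during inhibitor exposure.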

[16] = biological target: T1, M-phase inducer phosphatase 2; experiment: Inhibitory constant of compound against Cell division cycle 25B was determined using mFP as a substrate
[17] = biological target: T4, M-phase inducer phosphatase 3 (Homo sapiens); experiment: Percent inhibition against Cdc25C phosphatase at 50 uM of compound; in short: as §2

M-phase inducer phosphatase 2 (Homo sapiens, UniProt P30305, E488Q), sequence (P30305 whole entry E488Q): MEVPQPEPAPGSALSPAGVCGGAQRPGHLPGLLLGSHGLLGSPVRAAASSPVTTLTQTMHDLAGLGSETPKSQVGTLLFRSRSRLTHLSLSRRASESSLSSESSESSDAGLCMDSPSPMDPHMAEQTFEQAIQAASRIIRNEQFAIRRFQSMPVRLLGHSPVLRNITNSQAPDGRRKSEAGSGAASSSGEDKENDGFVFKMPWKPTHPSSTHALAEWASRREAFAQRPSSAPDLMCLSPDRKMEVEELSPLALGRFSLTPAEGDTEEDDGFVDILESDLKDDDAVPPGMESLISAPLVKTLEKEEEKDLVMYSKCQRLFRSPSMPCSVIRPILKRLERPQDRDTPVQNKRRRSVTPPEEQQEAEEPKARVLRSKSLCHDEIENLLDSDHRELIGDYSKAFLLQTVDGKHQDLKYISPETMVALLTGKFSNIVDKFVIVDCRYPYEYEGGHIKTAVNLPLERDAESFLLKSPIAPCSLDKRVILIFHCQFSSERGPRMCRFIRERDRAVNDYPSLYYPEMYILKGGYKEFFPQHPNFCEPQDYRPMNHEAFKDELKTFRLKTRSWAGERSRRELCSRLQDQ
M-phase inducer phosphatase 2 (Homo sapiens, UniProt P30305, F489A), sequence (P30305 whole entry F489A): as the sequence (P30305 whole entry E488Q) above, with Q488E, F489A counted along it
M-phase inducer phosphatase 2 (Homo sapiens, UniProt P30305, R496L), sequence (P30305 whole entry R496L): as the sequence (P30305 whole entry E488Q) above, with Q488E, R496L counted along it

| SMILES | IC50 [1] [µM] | IC50 [2] [µM] | IC50 [3] [µM] | inhibition [4] [%] | inhibition [5] [%] | inhibition [6] [%] | other results |
| --- | --- | --- | --- | --- | --- | --- | --- |
| O=C1/C(=N/CCc2cc(Br)c(O)c(Br)c2)C=C(O)c2cccnc21 | 35 | 15 | 35 |  |  |  |  |
| CC(C)=CCC/C(C)=C/Cc1cccc2c(C3=C(O)C(O)=CC(=O)C3=O)c[nH]c12 |  | 1 | 10 | 96 | 86 | 95 |  |
| CC(C)(C)c1cccc2c(C3=C(O)C(O)=CC(=O)C3=O)c[nH]c12 | 7.2 | 7.2 | > 50 | 37 | 93 | 33 |  |
| O=C1C=C(O)C(=O)C(c2c[nH]c3ccc(Br)cc23)=C1O |  | 5.8 |  | 26 | 83 | 55 |  |
| CC(C)=CCC/C(C)=C/CC/C(C)=C/Cc1cccc2c(C3=C(O)C(O)=CC(=O)C3=O)c[nH]c12 | 2.4 | 2.4 | 3.5 | 85 | 96 | 89 | Ki [7]: 0.64 µM |
| O=C1C=C(O)C(=O)C(c2c[nH]c3c(OCc4ccccc4)cccc23)=C1O | 4.2 | 4.2 | 6.9 | 85 | 98 | 97 |  |
| O=C1C=C(O)C(=O)C(c2c[nH]c3c(-c4ccccc4)cccc23)=C1O | 2.5 | 2.5 | 27 | 91 | 99 | 92 |  |
| CCCc1cccc2c(C3=C(O)C(O)=CC(=O)C3=O)c[nH]c12 | 59 | 4.2 | > 50 | 79 | 72 | 23 |  |
| O=C1C=C(O)C(=O)C(c2c(C3CC3)[nH]c3ccccc23)=C1O | > 50 | 35 | > 50 | 0 | 22 | 32 |  |
| O=C1C=C(O)C(=O)C(c2c[nH]c3c(Cc4ccccc4)cccc23)=C1O | 2.3 | 2.3 | 15 | 98 | 100 | 97 |  |
| CC(C)=CCc1c(Cl)ccc2c(C3=C(O)C(O)=CC(=O)C3=O)c[nH]c12 | 7.2 | 4 | 11 |  |  |  |  |
| O=C1C=C(O)C(=O)C(c2c[nH]c3ccccc23)=C1O | 18 | 25 | 30 | 69 | 33 | 75 | IC50 [8]: 34 µM; IC50 [9]: 76 µM; Ki [10]: 13 µM; IC50 [11]: 18 µM; IC50 [12]: 200 µM; IC50 [13]: > 50 µM; IC50 [14]: 73 µM |
| Cc1ccccc1Cc1cccc2c(C3=C(O)C(O)=CC(=O)C3=O)c[nH]c12 | 1 | 1 | 3.5 | 94 | 100 | 97 |  |
| Cc1[nH]c2c(C)cccc2c1C1=C(O)C(O)=CC(=O)C1=O |  |  |  | 0 | 0 | 0 |  |
| O=C1C=C(O)C(=O)C(c2c[nH]c3ccc(OCc4ccccc4)cc23)=C1O |  | 5.5 |  | 26 | 100 | 50 |  |
| CC(C)=CCc1c(Cl)cc(Cl)c2c(C3=C(O)C(O)=CC(=O)C3=O)c[nH]c12 | 2.3 | 5 | 8.8 |  |  |  | IC50 [15]: 8.6 µM; Ki [16]: 0.43 µM |
| Cc1ccc2c(C3=C(O)C(O)=CC(=O)C3=O)c[nH]c2c1C |  |  |  | 20 | 9 | 32 |  |
| CC(C)(C)c1[nH]c2ccccc2c1C1=C(O)C(O)=CC(=O)C1=O |  |  |  | 0 | 30 | 11 |  |
| O=C1C=C(O)C(=O)C(c2c[nH]c3cccc(Cl)c23)=C1O | > 50 | 28 | > 50 | 0 | 22 | 21 |  |
| O=C1C=C(O)C(=O)C(c2c[nH]c3cc(Cl)ccc23)=C1O | 14 | 4.2 | 40 | 81 | 100 | 92 |  |
| O=C1C=C(O)C(=O)C(c2c[nH]c3c2ccc2ccccc23)=C1O | 24 | 2.5 | 15 | 75 | 99 | 79 |  |
| O=C1C=C(O)C(=O)C(c2c(-c3ccccc3)[nH]c3ccccc23)=C1O |  |  |  | 18 | 40 | 38 |  |
| COc1cccc2c(C3=C(O)C(O)=CC(=O)C3=O)c[nH]c12 |  |  |  | 13 | 0 | 15 |  |
| Cc1ccc2[nH]cc(C3=C(O)C(O)=CC(=O)C3=O)c2c1 |  | 8.1 |  |  | 100 | 61 | inhibition [17]: 55% |
